{"data": "Measurements of several laboratories", "MET M1250T": "Hepatocyte growth factor receptor (MET, Homo sapiens, UniProt P08581, M1250T)", "MET": "Hepatocyte growth factor receptor (MET, Homo sapiens, UniProt P08581)", "MET Y1235D": "Hepatocyte growth factor receptor (MET, Homo sapiens, UniProt P08581, Y1235D)"}
{"Structure (SMILES)": "COc1cc(-c2cn(C3CCc4c(F)cccc4N(CC(F)(F)F)C3=O)nn2)ccc1-n1cnc(C)c1 (stereo not drawn)", "target": "MET M1250T", "test": "cell-free assay, competition with immobilised ligand", "setting": "1 µM", "remaining binding": "100%"}
{"Structure (SMILES)": "C[C@H]1CCN(c2nccc(-c3cnn4ncccc34)n2)C1", "target": "MET", "test": "binding", "setting": "1 µM", "remaining binding": "94%"}
{"Structure (SMILES)": "COc1ncc2cc3ccccc3nc2c1C#N", "target": "MET Y1235D", "test": "cell-free assay, competition with immobilised ligand", "setting": "5 µM", "remaining binding": "80%"}
{"Structure (SMILES)": "c1cncc(-c2cccc(Nc3nccc(NC4CCCCC4)n3)c2)c1", "target": "MET M1250T", "test": "binding, competition with immobilised ligand", "setting": "10 µM", "remaining binding": "29%"}
{"Structure (SMILES)": "CN(C)C(=O)Cn1cc(-c2nc(C3(c4ccc(-c5cnc(N)nc5)cc4)CC3)no2)cn1", "target": "MET", "test": "cell-free assay, competition with immobilised ligand", "setting": "1 µM", "remaining binding": "73%"}
{"Structure (SMILES)": "CC1CCCN1c1nccc(-c2cnn3ncccc23)n1 (stereo not drawn)", "target": "MET", "test": "binding", "setting": "1 µM", "remaining binding": "96%"}
{"Structure (SMILES)": "O=C(NCC1CCOCC1)c1n[nH]cc1NC(=O)c1c(F)cccc1F", "target": "MET Y1235D", "test": "binding, competition with immobilised ligand", "setting": "1 µM", "remaining binding": "97%"}
{"Structure (SMILES)": "Cc1cnc(Nc2ccc(C(=O)N3CCC(N4CCCC4)CC3)cc2)nc1-c1cc2ccccc2s1", "target": "MET", "test": "binding, competition with immobilised ligand", "setting": "1 µM", "remaining binding": "100%"}
{"Structure (SMILES)": "N[C@H]1CCN(c2nccc(-c3cnn4ncccc34)n2)C1", "target": "MET", "test": "binding", "setting": "1 µM", "remaining binding": "90%"}
{"Structure (SMILES)": "O=C(c1ccc(Nc2ncc(Cl)c(-c3ccc(Cl)s3)n2)cc1)N1CCC(N2CCCC2)CC1", "target": "MET M1250T", "test": "binding, competition with immobilised ligand", "setting": "1 µM", "remaining binding": "6.5%"}
{"Structure (SMILES)": "FC(F)(F)c1ccc2c(c1)nc(-c1cccnc1)n2C1CC1", "target": "MET Y1235D", "test": "cell-free assay, competition with immobilised ligand", "setting": "1 µM", "remaining binding": "100%"}
{"Structure (SMILES)": "Nc1ncc2c(n1)-c1c([nH]c3ccc(C#CC4CC4)cc13)CCCC2", "target": "MET M1250T", "test": "binding, competition with immobilised ligand", "setting": "1 µM", "remaining binding": "95%"}
{"Structure (SMILES)": "CC1=C(C#N)C(c2ccc3c(c2)c(NC(=O)c2ccccc2C)nn3C)C(C#N)=C(C)N1", "target": "MET", "test": "cell-free assay, competition with immobilised ligand", "setting": "1 µM", "remaining binding": "24%"}
{"Structure (SMILES)": "COc1cnc(Nc2cccc(S(N)(=O)=O)c2)nc1N1CCN(c2ccccc2)C(=O)C1", "target": "MET", "test": "binding, competition with immobilised ligand", "setting": "1 µM", "remaining binding": "100%"}
{"Structure (SMILES)": "CN(C(=O)c1ccccc1)c1cc(N(C)c2ccc3c(c2)CCc2ccc(C(=O)NCCN4CCOCC4)cc2C3=O)ccc1F", "target": "MET Y1235D", "test": "cell-free assay, competition with immobilised ligand", "setting": "1 µM", "remaining binding": "85%"}
{"Structure (SMILES)": "O=C(c1ccc(Nc2ncc(Cl)c(-c3cc4ccccc4s3)n2)cc1)N1CCC(N2CCCC2)CC1", "target": "MET", "test": "binding, competition with immobilised ligand", "setting": "1 µM", "remaining binding": "82%"}
{"Structure (SMILES)": "O=C1CCc2cc(Nc3cc(OC4CCOCC4)c([N+](=O)[O-])cc3Cl)ccc2N1", "target": "MET Y1235D", "test": "cell-free assay, competition with immobilised ligand", "setting": "1 µM", "remaining binding": "100%"}
{"Structure (SMILES)": "Cc1cnn2ncc(-c3ccnc(N(C)C)n3)c2c1", "target": "MET M1250T", "test": "binding", "setting": "1 µM", "remaining binding": "61%"}
